Screens (PubChem BioAssay)
CHO-K1 Ca antag: nonselective inhibitor or artifact in parental CHO-K1 cells; ATP-induced calcium, Fluo-8 fluorescence; inhibition, % at 3 µM; 0.6% of 360,000 active;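 active = inhibition above a per-plate cutoff, the plate's mean sample inhibition plus 3 SD, cut at about 24% in these data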
TRPN1 ag: zebrafish TRPN1 (NompC) channel agonism | HEK293 zebrafish TRPN1-YFP, Fluo-8 calcium fluorescence; 100% = response to 87 µM carbachol | 0.18% of 220,000 active | activation, % at 3 µM;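 active = activation above its plate's cutoff, the mean activation of test wells on that plate plus 3 SD, cut at about 19% in these data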
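Control set: carbachol 87 µM as high control, DMSO as low control; system: HEK293 stable line with zebrafish TRPN1-YFP; read-out: % activation versus carbachol response; detection: intracellular calcium fluorescence with Fluo-8; doses: single test compound dose, 3 µM nominal, 0.3% DMSO; schedule: dye 1 h 37 °C plus 30 min RT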
M1 ag parental: counter-screen for M1 agonists: effect in parental CHO-K1 cells. Fluo-8 calcium fluorescence; scaled to maximal ATP response, vehicle zero. activation, % at 3 µM. 0.48% of 360,000 active; in the data active = activation above about 15%;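 note: untransfected CHO-K1 host cells lacking M1 receptor as counterscreen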
TRPML3 agonist: activates the human TRPML3 channel | HEK293 TRPML3-YFP, Fluo-8 calcium fluorescence; 100% = the carbachol control signal | activation, % at 3 µM | 0.29% of 220,000 active | AID 1448;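 active = activation above its plate's cutoff, the mean activation of the plate's test wells plus 3 SD, cut at about 12% in these data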
Target sequence (Q8TDD5 whole entry, looked up): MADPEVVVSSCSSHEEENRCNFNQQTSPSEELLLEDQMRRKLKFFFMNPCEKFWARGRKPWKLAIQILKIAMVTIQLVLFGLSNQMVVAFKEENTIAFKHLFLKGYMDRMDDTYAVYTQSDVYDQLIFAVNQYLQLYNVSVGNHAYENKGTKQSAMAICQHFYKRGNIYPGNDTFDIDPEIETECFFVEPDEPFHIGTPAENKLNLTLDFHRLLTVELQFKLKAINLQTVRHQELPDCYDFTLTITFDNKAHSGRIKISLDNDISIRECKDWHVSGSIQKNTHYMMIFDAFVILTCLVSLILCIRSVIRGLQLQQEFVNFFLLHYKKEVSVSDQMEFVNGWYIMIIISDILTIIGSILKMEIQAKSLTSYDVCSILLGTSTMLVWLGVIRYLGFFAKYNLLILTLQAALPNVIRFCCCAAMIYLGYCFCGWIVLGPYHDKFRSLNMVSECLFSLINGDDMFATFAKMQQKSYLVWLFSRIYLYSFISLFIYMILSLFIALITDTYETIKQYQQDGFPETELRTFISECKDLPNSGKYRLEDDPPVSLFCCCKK
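Material: HEK293 cells stably carrying human TRPML3-YFP; compound dosing: single dose, 3 µM final nominal compound, 0.3% DMSO final; incubation: 1-h 37 °C dye load, 5-s basal, 120-s post-compound reads; technique: Fluo-8 intracellular calcium fluorescence, excitation 470-495 nm, emission 515-575 nm; read-out basis: percent activation from peak-to-basal fluorescence ratio, scaled between DMSO and carbachol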
CHO-K1 Ca PAM: counter-screen for M1 PAMs: effect in parental CHO-K1 cells. activation, % at 3 µM. AID 602247. ATP EC20, Fluo-8 calcium fluorescence; 0% at ATP EC20, 100% at ATP max. 0.02% of 360,000 active;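 active = activation above the run cutoff, the mean activation of all test compounds plus 3 SD, cut at about 40% in these data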;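 note: peak over basal fluorescence ratio in a 140 s read after ATP addition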
Each line names hits and unclear results; the compound was inactive in the other large screens. In the library only some 1.2% were active in any assay of this set; here they are far more common.

COc1cccc(C(O)c2nc(-c3ccccc3)cs2)c1 (centres undefined)	none (no result: TRPN1 ag, TRPML3 agonist)
N#C/C(=C/c1ccc(N2CCCCC2)o1)C(=O)Nc1ccc2ccccc2c1	CHO-K1 Ca antag 85, TRPN1 ag 40, M1 ag parental 266, TRPML3 agonist 22
CC(=O)c1cnc(Nc2cccc(Cl)c2Cl)s1	M1 ag parental 17
O=C(c1ccco1)N1CCN(c2ccc(Cl)c(Cl)c2)CC1	CHO-K1 Ca antag 26
CCN(CC)C(=O)CSc1nsc(SCC(=O)N(CC)CC)c1C#N	CHO-K1 Ca antag 26
COc1ccc(OC)c(NC(=O)c2cc(OC(C)=O)cc(C(=O)Nc3cc(OC)ccc3OC)c2)c1	CHO-K1 Ca antag 30 (no result: TRPN1 ag, TRPML3 agonist)
COC(=O)c1cc(S(=O)(=O)N2CCN(c3cccc(OC)c3)CC2)cn1C	none (no result: TRPN1 ag, TRPML3 agonist)
CCCCC[C@@H]1[C@@H]2C(=C(OCC)C[C@@H]3C(=O)N(c4ccccc4)C(=O)[C@H]23)[C@H](c2ccccc2)N1S(=O)(=O)c1ccc(C)cc1	CHO-K1 Ca antag 25 (no result: TRPN1 ag, TRPML3 agonist)
O=C(Nc1ccc(Oc2ccccc2)nc1)C1CCN(Cc2cccc(F)c2)CC1	M1 ag parental 24 (no result: TRPN1 ag, TRPML3 agonist)
CCCCNC(=O)C1c2ccccc2OCC(=O)N1Cc1ccc2c(c1)OCO2 (centres undefined)	none (no result: TRPN1 ag, TRPML3 agonist)
O=CN1N=C(c2ccccc2)CC1c1ccccc1[N+](=O)[O-] (centres undefined)	none
COc1ccc(OCC(=O)N/N=C2\CCCc3ccccc32)cc1	CHO-K1 Ca antag 25
COc1ccc(-c2c3c([nH]c(=S)c2C#N)CCC3)cc1	CHO-K1 Ca antag 26
O=c1oc2ccccc2c(Nc2cccc3ccccc23)c1[N+](=O)[O-]	CHO-K1 Ca antag 26
CC(C)CN1Cc2ccccc2Oc2cc(Br)ccc2S1(=O)=O	CHO-K1 Ca PAM 41 (no result: TRPN1 ag, TRPML3 agonist)
O=C1NC[C@@H](CCCCN2C[C@H](Cc3ccc(O)cc3)N(Cc3ccccc3)C(=O)C2=O)N(CC2CCCCC2)C1=O	none (no result: TRPN1 ag, TRPML3 agonist)
CCCC(=O)N1CCC1(C)C(=O)Nc1scc(C)c1C#N (centres undefined)	none (no result: TRPN1 ag, TRPML3 agonist)
O=C(CCS(=O)(=O)c1ccc(Cl)cc1)NCCN1C(=O)S/C(=C\c2ccccc2F)C1=O	none
COc1cccc(C(=O)N(Cc2nc(-c3ccc(C)cc3)no2)C(C)C)c1	none
CN(C)S(=O)(=O)c1cccc(NC(=O)c2ccc(OC(F)(F)F)cc2)c1	M1 ag parental 19
COc1cccc(NC(=O)Cc2c(O)c3ccccc3[nH]c2=O)c1	CHO-K1 Ca antag 25
O=C(O)C(=Cc1cccc([N+](=O)[O-])c1)c1ccccc1	none (no result: TRPN1 ag, TRPML3 agonist)
O=C(Nc1ccc(C(=O)O)cc1)/C(=C\c1ccc([N+](=O)[O-])cc1)NC(=O)c1ccc(Br)cc1	CHO-K1 Ca antag 28
Cc1ccc(C)c(C(=O)N(Cc2nc(-c3ccc(Cl)cc3)no2)C(C)C)c1	TRPML3 agonist 28
O=C(Cc1c(O)c2ccccc2[nH]c1=O)OC1CCCCC1	CHO-K1 Ca antag 25
COC(=O)c1nc2n(n1)C(c1ccc(OC)c(OC)c1)C(C(=O)OC1CCCCC1)=C(C)N2 (centres undefined)	CHO-K1 Ca antag 28
Cc1ccc(C(=O)NCCc2nc3ccccc3[nH]2)cc1[N+](=O)[O-]	CHO-K1 Ca antag 24
O=C(Nc1ccccc1)c1cc(S(=O)(=O)NCc2ccncc2)ccc1Cl	CHO-K1 Ca antag 24 (no result: TRPN1 ag, TRPML3 agonist)
CC(C)C[C@@H](CN1CCC[C@@H]1CN1C(=S)NC[C@@H]1Cc1ccc(O)cc1)N1C[C@H](Cc2ccc(O)cc2)N(CCc2ccccc2)C1=S	none (no result: TRPN1 ag, TRPML3 agonist)
COC(=O)C[C@H]1C[C@@H]2c3cc(NC(=O)CN(C)C)ccc3O[C@@H]2[C@H](CO)O1	none (no result: TRPN1 ag, TRPML3 agonist)
O=S1(=O)CC(N2CCN(CC3CC3)CC2)CN1Cc1cn(Cc2ccccc2C(F)(F)F)nn1 (centres undefined)	none (no result: TRPN1 ag, TRPML3 agonist)
O=C(Nc1ccc(Cl)cc1)Nc1csc([N+](=O)[O-])c1	TRPN1 ag 22, M1 ag parental 16, TRPML3 agonist 15
O=C(O)c1ccc(N=Cc2c(O)ccc3oc4c(c23)CCCC4)cc1	none
Cc1cccc(C)c1NC(=O)c1csc([C@@H]2O[C@H](CO)[C@H](O)[C@H](O)[C@H]2O)n1	none (no result: TRPN1 ag, TRPML3 agonist)
Cc1cc2c(NC(=O)CCCC(=O)O)cccc2nn1	none
O=C(NN=C1CCCCCCC1)c1ccccn1	none
N#CC1CC(c2ccccc2)=NN1c1ccccc1[N+](=O)[O-] (centres undefined)	CHO-K1 Ca antag 24
